Measured values from ChEMBL document CHEMBL4819032, “Structure-based design of highly selective 2,4,5-trisubstituted pyrimidine CDK9 inhibitors as anti-cancer agents” (Eur J Med Chem, 2021).

Experiments:
MCF7 = assay: Growth inhibition of human MCF7 cells after 48 hrs by MTT assay; format: functional
CDK2/Cyclin A2 = CDK2/Cyclin A2 (Homo sapiens, UniProt P24941); assay: Inhibition of recombinant human full length CDK2/Cyclin A using histone H1 as substrate incubated for 40 mins in presence of [gamma-33P]-ATP by scintillation counting method; format: protein-complex assay
CDK9/cyclin T1 = CDK9/cyclin T1 (Homo sapiens, UniProt P50750); assay: Inhibition of recombinant human full length CDK9/Cyclin T1 using KTFCGTPEYLAPEVRREPRILSEEEQEMFRDFDYIADWC as substrate incubated for 40 mins in presence of [gamma-33P]-ATP by scintillation counting method; format: protein-complex assay
Outline: (§1)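 Radiometric kinase assay with ATP at each kinase's Km(app). IC50 values come from 10-point dose-response curves, and apparent Ki is calculated from IC50 and the kinase's Km(ATP).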

Homo sapiens [1] = organism: Homo sapiens; assay: Selectivity index, ratio of Ki for inhibition of recombinant human full length CDK2/Cyclin A to Ki for inhibition of recombinant human full length CDK9/Cyclin T1
Outline: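 Ratio of apparent Ki values for the two CDK/cyclin complexes. Each Ki is derived from an IC50 (10-point radiometric dose-response, ATP at Km(app)) using the kinase's Km(ATP). The selectivity index is defined as Ki(CDK2)/Ki(CDK9).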

HCT-116 = assay: Growth inhibition of human HCT-116 cells after 48 hrs by MTT assay; format: functional
A549 = assay: Growth inhibition of human A549 cells after 48 hrs by MTT assay; format: functional
MDA-MB-468 = assay: Growth inhibition of human MDA-MB-468 cells after 48 hrs by MTT assay; format: functional
HeLa = assay: Growth inhibition of human HeLa cells after 48 hrs by MTT assay; format: functional
A2780 = assay: Growth inhibition of human A2780 cells after 48 hrs by MTT assay; format: functional
HT-29 = assay: Growth inhibition of human HT-29 cells after 48 hrs by MTT assay; format: functional
MIA PaCa-2 = assay: Growth inhibition of human MIA PaCa-2 cells after 48 hrs by MTT assay; format: functional
[2] = target: Cyclin-dependent kinase 1/cyclin B1 (Homo sapiens, UniProt P06493); assay: Inhibition of recombinant human full length CDK1/Cyclin B using histone H1 as substrate incubated for 40 mins in presence of [gamma-33P]-ATP by scintillation counting method; format: protein-complex assay; outline: as §1
[3] = target: Cyclin-dependent kinase 7/ cyclin H (Homo sapiens, UniProt P50613); assay: Inhibition of recombinant human full length CDK7/Cyclin H using peptide as substrate incubated for 40 mins in presence of [gamma-33P]-ATP by scintillation counting method; format: protein-complex assay; outline: as §1
Homo sapiens [4] = organism: Homo sapiens; assay: Selectivity index, ratio of Ki for inhibition of recombinant human full length […]
[5] = Growth inhibition of patient derived CLL cells after 48 hrs by annexin V-FITC staining based flow cytometric analysis; format: functional; details: Homo sapiens, CLL-CII
Outline: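 Freshly isolated primary CLL cells (10⁶/mL) in RPMI with 10% foetal calf serum, L-glutamine, penicillin and streptomycin, 37 °C, 5% CO₂, exposed to inhibitor for 48 h. Cells labelled with CD19-APC and annexin V-FITC; apoptosis quantified by flow cytometry in CD19+ cells. LD50 is the concentration killing 50% of CLL cells.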

Sequence of CDK9/cyclin T1 (O60563 whole entry): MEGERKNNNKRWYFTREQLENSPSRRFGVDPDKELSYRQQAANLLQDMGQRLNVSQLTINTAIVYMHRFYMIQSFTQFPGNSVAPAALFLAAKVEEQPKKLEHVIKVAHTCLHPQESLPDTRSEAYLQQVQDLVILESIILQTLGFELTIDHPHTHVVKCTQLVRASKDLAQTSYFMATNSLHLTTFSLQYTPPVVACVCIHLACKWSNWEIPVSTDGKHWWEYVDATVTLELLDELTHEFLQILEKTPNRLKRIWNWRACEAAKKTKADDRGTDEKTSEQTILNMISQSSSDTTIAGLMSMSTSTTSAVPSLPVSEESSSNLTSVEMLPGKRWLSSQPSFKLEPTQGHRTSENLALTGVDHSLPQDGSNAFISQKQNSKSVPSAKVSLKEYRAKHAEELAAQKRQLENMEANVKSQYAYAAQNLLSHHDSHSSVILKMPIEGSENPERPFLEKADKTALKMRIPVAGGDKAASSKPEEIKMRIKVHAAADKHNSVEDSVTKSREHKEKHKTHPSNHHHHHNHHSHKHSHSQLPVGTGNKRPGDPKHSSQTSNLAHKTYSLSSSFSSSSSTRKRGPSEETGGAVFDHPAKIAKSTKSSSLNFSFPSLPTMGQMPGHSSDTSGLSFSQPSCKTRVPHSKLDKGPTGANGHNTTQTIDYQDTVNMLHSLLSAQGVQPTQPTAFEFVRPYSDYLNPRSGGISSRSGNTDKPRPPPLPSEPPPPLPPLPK
Sequence of CDK9/cyclin T1 (P50750 whole entry): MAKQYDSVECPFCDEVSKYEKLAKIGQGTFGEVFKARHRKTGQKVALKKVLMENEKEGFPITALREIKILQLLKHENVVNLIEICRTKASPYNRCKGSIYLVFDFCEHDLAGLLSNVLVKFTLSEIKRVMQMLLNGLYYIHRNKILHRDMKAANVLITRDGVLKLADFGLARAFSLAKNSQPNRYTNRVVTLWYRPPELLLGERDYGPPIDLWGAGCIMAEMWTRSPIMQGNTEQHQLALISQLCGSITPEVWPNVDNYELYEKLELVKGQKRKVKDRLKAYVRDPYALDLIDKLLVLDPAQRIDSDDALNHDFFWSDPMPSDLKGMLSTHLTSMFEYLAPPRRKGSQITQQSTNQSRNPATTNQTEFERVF
Sequence of Cyclin-dependent kinase 1/cyclin B1 (P06493 whole entry): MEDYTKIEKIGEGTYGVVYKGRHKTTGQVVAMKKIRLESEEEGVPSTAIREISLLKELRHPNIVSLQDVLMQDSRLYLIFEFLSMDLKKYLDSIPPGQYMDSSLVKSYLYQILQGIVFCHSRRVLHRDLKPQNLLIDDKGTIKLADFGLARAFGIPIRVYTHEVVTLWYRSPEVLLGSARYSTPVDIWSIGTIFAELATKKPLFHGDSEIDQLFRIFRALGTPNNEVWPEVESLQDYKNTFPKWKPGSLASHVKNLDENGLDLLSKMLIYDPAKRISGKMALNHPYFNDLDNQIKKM
Sequence of Cyclin-dependent kinase 1/cyclin B1 (P14635 whole entry, further chain): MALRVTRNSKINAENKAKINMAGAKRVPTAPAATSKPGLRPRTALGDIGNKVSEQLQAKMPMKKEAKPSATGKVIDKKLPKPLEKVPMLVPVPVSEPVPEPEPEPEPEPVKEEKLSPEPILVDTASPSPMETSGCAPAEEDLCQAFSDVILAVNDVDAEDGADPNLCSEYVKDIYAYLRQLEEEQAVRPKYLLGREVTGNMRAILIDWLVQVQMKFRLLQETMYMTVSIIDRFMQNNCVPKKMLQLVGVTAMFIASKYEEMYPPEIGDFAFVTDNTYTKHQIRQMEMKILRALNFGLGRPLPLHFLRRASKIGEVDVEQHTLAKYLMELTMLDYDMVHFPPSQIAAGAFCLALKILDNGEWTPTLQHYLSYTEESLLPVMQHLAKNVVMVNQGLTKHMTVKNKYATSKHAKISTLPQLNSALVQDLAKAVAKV
Sequence of Cyclin-dependent kinase 7/ cyclin H (P51946 whole entry): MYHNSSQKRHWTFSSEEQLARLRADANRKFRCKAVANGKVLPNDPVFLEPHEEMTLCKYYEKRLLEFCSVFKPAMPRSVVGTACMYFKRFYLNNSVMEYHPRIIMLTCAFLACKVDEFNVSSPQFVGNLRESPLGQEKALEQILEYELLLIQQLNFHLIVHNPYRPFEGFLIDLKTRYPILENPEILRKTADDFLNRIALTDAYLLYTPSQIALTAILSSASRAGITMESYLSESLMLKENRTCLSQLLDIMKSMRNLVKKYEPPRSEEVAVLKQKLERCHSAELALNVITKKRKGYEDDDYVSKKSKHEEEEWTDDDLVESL
Sequence of Cyclin-dependent kinase 7/ cyclin H (P50613 whole entry): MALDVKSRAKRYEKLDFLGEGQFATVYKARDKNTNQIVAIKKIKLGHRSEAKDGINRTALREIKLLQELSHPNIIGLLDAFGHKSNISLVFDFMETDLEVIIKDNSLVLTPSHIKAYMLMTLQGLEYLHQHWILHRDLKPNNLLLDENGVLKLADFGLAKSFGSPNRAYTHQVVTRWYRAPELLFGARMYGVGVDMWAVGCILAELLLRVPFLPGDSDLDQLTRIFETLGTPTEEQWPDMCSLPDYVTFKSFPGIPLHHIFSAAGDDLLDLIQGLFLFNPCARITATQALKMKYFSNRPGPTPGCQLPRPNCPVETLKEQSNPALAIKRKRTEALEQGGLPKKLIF

SMILES | GI50 (MCF7) [nM] | Ki (CDK2/Cyclin A2) [nM] | Ki (CDK9/cyclin T1) [nM] | Ratio Ki (Homo sapiens [1]) | GI50 (HCT-116) [nM] | GI50 (A549) [nM] | GI50 (MDA-MB-468) [nM] | GI50 (HeLa) [nM] | GI50 (A2780) [nM] | GI50 (HT-29) [nM] | GI50 (MIA PaCa-2) [nM] | Ki [2] [nM] | Ki [3] [nM] | Ratio Ki (Homo sapiens [4]) | GI50 [5] [nM]
CNc1nc(C)c(-c2nc(Nc3cccc(N4CCN(S(C)(=O)=O)CC4)c3)ncc2C)s1 | 830 | 87 | 7 | 12 | 500 |  |  |  |  |  |  |  |  |  | 
CNc1nc(C2CC2)c(-c2ccnc(Nc3cccc(C(=O)NC4CCN(C)CC4)c3)n2)s1 | 1950 | 128 | 40 | 3 | 770 |  |  |  |  |  |  |  |  |  | 
CNc1nc(C)c(-c2nc(Nc3cccc(N4CCNC(=O)CC4)c3)ncc2C)s1 | 6440 | 525 | 19 | 28 | 2120 |  |  |  |  |  |  |  |  |  | 
CNc1ncc(-c2ccnc(Nc3cccc(N4CCCNCC4)c3)n2)s1 | 60 | 22 | 3 | 7 | 80 |  |  |  |  |  |  |  |  |  | 
CNc1nc(C)c(-c2nc(Nc3cccc(N4CCOCC4)c3)ncc2C)s1 | 450 | 444 | 10 | 44 | 360 |  |  |  |  |  |  |  |  |  | 
C=Cc1cnc(Nc2cccc(N3CCOCC3)c2)nc1-c1sc(NC)nc1C | > 5000 | 503 | 62 | 8 | > 5000 |  |  |  |  |  |  |  |  |  | 
CNc1nc(C)c(-c2nc(Nc3cc(N4CCN(C(C)=O)CC4)cc(N4CCN(C(C)=O)CC4)c3)ncc2C)s1 | 2000 | 1370 | 43 | 32 | 780 |  |  |  |  |  |  |  |  |  | 
CNc1nc(C)c(-c2nc(Nc3cccc(N4CCN(C(C)=O)CC4)c3)ncc2C)s1 | 3650 | 794 | 12 | 66 | 550 |  |  |  |  |  |  |  |  |  | 
CNc1nc(C(F)(F)F)c(-c2ccnc(Nc3cccc(N4CCCNCC4)c3)n2)s1 | 650 | 14 | 8 | 2 | 70 |  |  |  |  |  |  |  |  |  | 
CN1CC[C@H](c2c(O)cc(O)c3c(=O)cc(-c4ccccc4Cl)oc23)[C@H](O)C1 [ALVOCIDIB] | 92 |  |  |  | 56 | 145 | 96 | 43 | 64 | 131 | 78 |  |  |  | 
CNc1nc(C)c(-c2nc(Nc3cc(C)cc(N4CCNCC4)c3)ncc2C#N)s1 | 610 | 45 | 6 | 8 | 80 |  |  |  |  |  |  |  |  |  | 
CNc1nc(C)c(-c2nc(Nc3cccc(N4CCNCC4)c3)ncc2C)s1 | 860 | 711 | 8 | 89 | 830 |  |  |  |  |  |  | 1120 | 472 | 100 | 
CNc1nc(C)c(-c2nc(Nc3cccc(N4CCOCC4)c3)ncc2Cl)s1 | 720 | 22 | 4 | 6 | 430 |  |  |  |  |  |  |  |  |  | 
CNc1nc(C)c(-c2nc(Nc3cccc(N4CCN(C)CC4)c3)ncc2Cl)s1 | 680 | 107 | 5 | 21 | 660 |  |  |  |  |  |  |  |  |  | 
CNc1nc(C)c(-c2nc(Nc3cc(C)cc(N4CCOCC4)c3)ncc2C#N)s1 | 950 | 16 | 5 | 3 | 490 |  |  |  |  |  |  |  |  |  | 
CNc1nc(C)c(-c2ccnc(Nc3cc(N4CCN(C(C)=O)CC4)cc(N4CCN(C(C)=O)CC4)c3)n2)s1 | 420 | 2070 | 187 | 11 | 200 |  |  |  |  |  |  |  |  |  | 
CNc1nc(C)c(-c2nc(Nc3cccc(N4CCCNCC4)c3)ncc2C)s1 | 870 | 1240 | 8 | 156 | 1370 |  |  |  |  |  |  | 785 | 89 | 100 | 810
CNc1nc(C)c(-c2nc(Nc3cccc(N4CCN(C)CC4)c3)ncc2C)s1 | 1890 | 586 | 20 | 29 | 1290 |  |  |  |  |  |  |  |  |  | 
CNc1nc(C)c(-c2ccnc(Nc3cc(N4CCOCC4)cc(N4CCOCC4)c3)n2)s1 | 380 | 831 | 47 | 18 | 340 |  |  |  |  |  |  |  |  |  | 
CNc1nc(C)c(-c2nc(Nc3cccc(N4CCN(C(C)=O)CC4)c3)ncc2Br)s1 |  | 125 | 7.5 | 16 |  |  |  |  |  |  |  |  |  |  | 
CNc1nc(C)c(-c2nc(Nc3cccc(N4CCN(C(C)=O)CC4)c3)ncc2C(F)(F)F)s1 | 25000 | 1220 | 95 | 13 | 4800 |  |  |  |  |  |  |  |  |  | 
CNc1nc(C)c(-c2ccnc(Nc3cccc(N4CCN(C(C)=O)CC4)c3)n2)s1 | 5280 | 281 | 32 | 9 | 580 |  |  |  |  |  |  |  |  |  | 
CNc1nc(C)c(-c2nc(Nc3cc(C)cc(N4CCCCCC4)c3)ncc2C#N)s1 | 7040 | 52 | 25 | 2 | 4050 |  |  |  |  |  |  |  |  |  | 
CNc1nc(C)c(-c2nc(Nc3cccc(N4CCNCC4)c3)ncc2C(F)(F)F)s1 | 3050 | 1930 | 49 | 40 | 4050 |  |  |  |  |  |  |  |  |  | 
CNc1nc(C(C)C)c(-c2ccnc(Nc3cccc(N4CCN(C(C)=O)CC4)c3)n2)s1 | 70 | 680 | 91 | 8 | 80 |  |  |  |  |  |  |  |  |  | 
CNc1nc(C)c(-c2nc(Nc3cccc(N4CCCCCC4)c3)ncc2C#N)s1 | 4130 | 44 | 6 | 7 | 1540 |  |  |  |  |  |  |  |  |  | 
CC(=O)N1CCN(c2cccc(Nc3ncc4c(n3)-c3sc(N)nc3CC4)c2)CC1 | 80 | 87 | 34 | 2.5 | 60 |  |  |  |  |  |  |  |  |  | 
CNc1nc(C)c(-c2nc(Nc3cc(N4CCN(C(C)=O)CC4)cc(N4CCN(C(C)=O)CC4)c3)ncc2C#N)s1 | 2400 | 248 | 21 | 12 | 700 |  |  |  |  |  |  |  |  |  | 
CNc1nc(C)c(-c2nc(Nc3cc(N4CCOCC4)cc(N4CCOCC4)c3)ncc2C#N)s1 | 90 | 55 | 9 | 6 | 20 |  |  |  |  |  |  |  |  |  | 
